TAAR1 agonist – human TAAR1 agonism; CHO RD-HGA16 TAAR1, Fluo-8 calcium fluorescence; vehicle wells 0%, saturating PEA agonist 100%; activation, % at 3 µM; 360,000 tested, 0.99% active; AID 624467;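 active = activation above the mean activation of all test compounds in the run plus 3 SD, cut at about 38% in these data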
Target sequence (Q96RJ0 whole entry, looked up): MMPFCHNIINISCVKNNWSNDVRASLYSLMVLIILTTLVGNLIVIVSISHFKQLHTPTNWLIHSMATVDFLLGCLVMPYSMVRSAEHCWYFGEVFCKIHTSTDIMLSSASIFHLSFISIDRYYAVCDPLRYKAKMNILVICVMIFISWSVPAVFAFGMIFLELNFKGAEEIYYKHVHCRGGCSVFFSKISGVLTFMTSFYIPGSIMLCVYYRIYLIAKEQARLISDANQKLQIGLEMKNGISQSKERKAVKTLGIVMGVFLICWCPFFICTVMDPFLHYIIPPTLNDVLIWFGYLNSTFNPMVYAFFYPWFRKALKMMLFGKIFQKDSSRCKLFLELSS
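Assay system: CHO-derived RD-HGA16 cells with stable Gα16 and human TAAR1; timing: 17-24 h seeding, 75 min 37 °C dye, 30 min RT; read-out: % activation from peak over basal fluorescence ratio, DMSO-to-PEA scaled; measured by: kinetic Fluo-8 calcium fluorescence; benchmarks: low control DMSO, high control PEA (EC100); doses: 3 µM single concentration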
CHO parental Ca – counter-screen for OX1R antagonists: effect in parental CHO cells. inhibition, % at 5.6 µM. parental CHO-K1, ATP-induced calcium, Fluo-8 fluorescence. 330,000 tested, 0.63% active;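 active = inhibition above that plate's mean sample inhibition plus 3 SD, cut at about 26% in these data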;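 also: 0% = ATP-challenged DMSO wells and 100% = DMSO wells without ATP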
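Test system: untransfected parental CHO cell line; also added: ATP stimulus; dosing: 5.6 µM, single dose; signal: calcium-sensitive Fluo-8 fluorescence; measure: percent inhibition of ATP-evoked calcium rise, normalized to controls; benchmarks: low control ATP plus DMSO, high control DMSO only; replication: one well per compound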
OX1R antag-1 – antagonists of human orexin 1 receptor (OX1R). OX1R-expressing cells, FRET antagonist read-out. 330,000 tested, 1.8% active. O43613. inhibition, % at 6.6 µM; in the data active = inhibition mostly above about 38%, no sharp cut-off; inactive = mostly below about 40%;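 also: 0% = agonist challenge alone and 100% = reference antagonist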
Target sequence (O43613 whole entry, looked up): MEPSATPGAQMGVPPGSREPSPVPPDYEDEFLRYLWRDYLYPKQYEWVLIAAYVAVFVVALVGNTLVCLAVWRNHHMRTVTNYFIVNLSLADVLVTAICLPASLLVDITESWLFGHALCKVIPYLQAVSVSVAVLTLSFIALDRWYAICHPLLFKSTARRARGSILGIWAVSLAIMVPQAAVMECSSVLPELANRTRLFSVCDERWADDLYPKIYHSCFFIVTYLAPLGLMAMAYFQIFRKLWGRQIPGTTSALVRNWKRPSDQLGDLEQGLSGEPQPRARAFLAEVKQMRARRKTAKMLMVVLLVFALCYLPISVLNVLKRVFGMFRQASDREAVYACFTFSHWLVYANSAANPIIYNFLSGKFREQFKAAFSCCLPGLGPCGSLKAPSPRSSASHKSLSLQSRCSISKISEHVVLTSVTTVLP
TAAR1 antagonist – human TAAR1 antagonism; 360,000 tested, 1.5% active; CHO RD-HGA16 TAAR1, Fluo-8 calcium fluorescence, antagonist; inhibition, % at 3 µM; AID 624466; Q96RJ0;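 active = inhibition above a per-plate cutoff, the mean inhibition of test compounds on that plate plus 3 SD, cut at about 49% in these data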;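 also: 0% = DMSO plus EC80 beta-PEA response and 100% = DMSO alone without agonist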
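Test system: RD-HGA16 CHO cells with stable hTAAR1 and Gα16 / Probe or stimulus: EC80 β-phenethylamine stimulus / Times: seeding 17-24 h prior, 75-min 37 °C, 30-min RT dye loading / Detection: Fluo-8 calcium-sensitive fluorescence / Read-out basis: % inhibition scaled between DMSO and EC80 PEA controls / Repeats: singlicate, one well per test compound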
OX1R antag-2 – blocks the human orexin 1 receptor; O43613; CHO/OX1R cells, Fluo-8 calcium fluorescence, orexin A; inhibition, % at 5 µM; 330,000 tested, 0.43% active; AID 434989;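 active = inhibition above its plate's threshold, mean inhibition of all tested compounds on the plate plus 3 SD, cut at about 37% in these data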;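 also: 0% = orexin A challenge wells and 100% = SB-334867-A antagonist wells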
nonsel antag count – counter-screen for TAAR1 antagonists: nonselective antagonists. counterscreen cell line, calcium fluorescence, antagonist mode. inhibition, % at 3 µM. shares compounds with TAAR1 antagonist. 2,400 tested, 77% active; in the data active = inhibition above about 22%;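 also: CHO-Ga16 host cells stimulated with ATP at an EC80 level; 0% = agonist EC80 plus vehicle and 100% = vehicle without agonist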
TAAR1 ant conf – confirmation of human TAAR1 antagonists; shares compounds with TAAR1 antagonist; TAAR1-expressing cells, fluorescence antagonist read-out; inhibition, % at 3 µM; 2,400 tested, 40% active; in the data active = inhibition above about 49%;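 also: CHO-Ga16 host cells challenged with agonist PEA near its EC80; 0% = agonist at EC80 plus vehicle and 100% = vehicle with no agonist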
Ga16 ag counter – nonselective Ga16 agonist in TAAR1 antagonist counter-screen; 2,400 tested, 18% active; AID 651953; Ga16-expressing cells, calcium fluorescence, agonist counterscreen; activation, % at 3 µM; shares compounds with TAAR1 antagonist; in the data active = activation above about 12%;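 also: 0% = vehicle wells and 100% = saturating stimulus response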
TAAR1 ag count – activates human TAAR1 in antagonist counter-screen; hTAAR1 cell line, fluorescence activation, agonist mode; activation, % at 3 µM; 2,400 tested, 2% active; shares compounds with TAAR1 antagonist; AID 651955; in the data active = activation above about 37%;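 also: CHO cells stably expressing TAAR1 with calcium dye readout; 0% = DMSO vehicle and 100% = full agonist response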
Numbers without * were called inactive; nt = not tested or not shown; ! = not confirmed by another sample. Rows were chosen to be rich in hits. Some 3.9% of all compounds tested hit in one or more screens of this group.

SMILES	TAAR1 agonist	CHO parental Ca	OX1R antag-1	TAAR1 antagonist	OX1R antag-2	nonsel antag count	TAAR1 ant conf	Ga16 ag counter	TAAR1 ag count
CC(C)C(N)c1csc(NC(=O)Nc2ccccc2C(C)(C)C)n1 (stereo unspecified)	6.9	nt	nt	-7.6	nt	nt	nt	nt	nt
Cc1n[nH]c(C)c1CCc1nc2c3ccccc3nc(SCC(=O)Nc3ccccc3F)n2n1	8.7	-20.1	28.3	61.3*	-20.7	22.6*	37.3	8.5	10.1
O=C(CNC(=O)c1cccc(Br)c1)N/N=C/c1cccs1	10.4	-3.8	6.7	-17.1	-18.9	nt	nt	nt	nt
CC(C)c1ccc(NC(=O)C2(C)Cc3c(-c4ccccc4)ccnc3O2)cc1 (stereo unspecified)	-0.8	nt	nt	-9.6	nt	nt	nt	nt	nt
O=C(NCCc1ccc(Cl)cc1)c1ccc(CS(=O)Cc2ccccc2Cl)o1 (stereo unspecified)	8.9	-24.1	8.4	60.3*	-29.6	29.1*	40.4	8.6	8.3
Cc1ccc(C)c(SCC(=O)OCC(=O)NCCNC(=O)COC(=O)CSc2cc(C)ccc2C)c1	10.7	-18.5	13.1	18.0	-32.7	nt	nt	nt	nt
CCCCn1nnnc1C(c1cccc2ccccc12)N1CCN(C/C=C/c2ccccc2)CC1 (stereo unspecified)	2.4	nt	nt	-27.4	nt	nt	nt	nt	nt
NC(=O)c1ccsc1NC(=O)CN1CCN(S(=O)(=O)c2ccccc2C(F)(F)F)CC1	20.0	nt	nt	89.2*	nt	29.9*	65.3*	20.1*	34.1
O=C(C1CCCN(c2ncnc3c2nc2n3CCCCC2)C1)N1CCN(c2ccccc2)CC1 (stereo unspecified)	15.6	-22.7	7.0	51.6*	-34.8	23.3*	35.7	9.7	17.7
C[C@H](NC(=O)c1nc[nH]c1C(=O)N[C@@H](C)C(=O)OCc1ccccc1)C(=O)OCc1ccccc1	6.3	-24.7	26.1	57.6*	-28.4	20.1	36.5	2.4	-0.5
COc1ccc2ccccc2c1/C=N/Nc1ccc(Cl)c(C(=O)O)c1	-1.9	-1.0	40.6	-0.2	-7.0	nt	nt	nt	nt
CCO[C@@H]1OC(C(=O)N2CCN(Cc3ccc4c(c3)OCO4)CC2)=C[C@H](C2CCCCC2)[C@H]1CCCO	14.7	-19.8	29.4	66.9*	-12.2	29.1*	44.8	8.6	7.0
CCN(C[C@H]1N[C@@](Cc2ccccc2)(C(=O)OC)[C@H]2C(=O)N(C)C(=O)[C@@H]12)S(=O)(=O)c1ccc(OC(F)(F)F)cc1	12.3	-8.9	-2.5	63.8*	-22.8	26.0*	42.0	7.2	3.6
O=C(c1ccc(NS(=O)(=O)c2cccc([N+](=O)[O-])c2)cc1)N1CCCCCC1	4.2	-9.8	23.8	-5.4	-21.7	nt	nt	nt	nt
Cc1ccc(NC(=O)Cn2nc(C(=O)O)c3ccccc3c2=O)cc1S(=O)(=O)N1CCCCCC1	-3.5	nt	nt	101.7*	nt	35.8*	43.0	8.7	6.0
Cc1cccc(C(=O)NCCc2ccccc2)c1	5.5	-10.8	17.2	-16.8	-17.6	nt	nt	nt	nt
Nc1nonc1-n1nnc(C(=O)N/N=C/c2ccccn2)c1-c1ccccc1	6.8	nt	nt	-14.1	nt	nt	nt	nt	nt
COc1ccccc1NC(=O)c1ccc(NC(=O)COC(=O)CCC2CCCC2)cc1	13.6	-15.4	3.4	57.7*	-17.4	19.0	16.8	2.9	6.1
COc1ccccc1NC(=O)Nc1nc(CC(=O)NCc2c(F)cccc2F)cs1	11.3	-29.6	24.4	58.1*	-19.8	29.2*	44.7	10.5	11.0
O=C(c1ccc2c(=O)n(CCc3ccccc3)c(=O)[nH]c2c1)N1CCN(c2ccc(F)cc2)CC1	9.2	-3.5	9.2	58.1*	7.0	29.1*	44.9	6.3	10.1
COC(=O)C1=C(C)N(C)C(=NCc2cccc(C(F)(F)F)c2)NC1c1ccc(C(F)(F)F)cc1 (stereo unspecified)	26.7	nt	nt	50.9*	nt	32.5*	40.4	12.8*	26.1
COc1ccc(-c2nc3c(c(=O)n(C)c(=O)n3C)n2CC2CC(c3ccccc3)=NO2)cc1OC (stereo unspecified)	24.6	-6.9	30.7	61.8*	-24.3	29.6*	49.9*	9.6	11.1
O=C(c1ccc(CSc2nc3ccncc3[nH]2)cc1)N1CCCCC1	0.6	1.3	12.0	-31.5	-2.1	nt	nt	nt	nt
COc1ccc(NC(=O)CN(C)CC(=O)Nc2ccc(C)c(S(=O)(=O)N3CCCCC3)c2)cc1	8.5	-43.4	7.5	-1.5	-25.6	nt	nt	nt	nt
COc1ccccc1N(C)S(=O)(=O)c1ccc(C(=O)Nc2cc(OC)c(OC)c(OC)c2)cc1	14.0	nt	nt	56.9*	nt	22.6*	33.9	10.1	7.0
SMILES	TAAR1 agonist	CHO parental Ca	OX1R antag-1	TAAR1 antagonist	OX1R antag-2	nonsel antag count	TAAR1 ant conf	Ga16 ag counter	TAAR1 ag count
O=C(CSc1nc2ccc(NC(=O)c3ccccc3C(=O)O)cc2s1)Nc1c(Cl)cccc1Cl	-1.2	-3.1	30.1	-21.6	-6.8	nt	nt	nt	nt
O=c1[nH]c(=O)n(C(c2ccccc2)c2ccccc2)cc1Br	3.6	-2.4	6.5	-24.4	-14.5	nt	nt	nt	nt
Cc1cccc(CN2C(=O)[C@H]3Cc4c([nH]c5ccccc45)C(C)(C)N3C2=O)c1	9.7	-19.3	16.7	60.5*	-32.2	24.1*	25.9	2.4	1.9
Cc1ccc(C)c(N2CCN(C(=O)c3ccc(CSc4nc5ccncc5[nH]4)cc3)CC2)c1	6.9	44.0*	15.5	50.1*	52.9*	36.4*	35.9	12.2*	21.7
O=C(NCC1CCCO1)C(c1cccnc1)N(C(=O)Cc1cccs1)c1ccccc1 (stereo unspecified)	23.8	-17.5	18.3	54.0*	-30.8	20.9	46.5	10.1	10.3
Cc1ccccc1N1CCN(C2CCCN(C(=O)c3cn4cccc(C)c4n3)C2)CC1 (stereo unspecified)	14.3	nt	nt	57.2*	nt	29.6*	41.1	8.8	7.9
Cc1cc(C(=O)CSc2nc(N)cc(=O)[nH]2)c(C)n1CCc1ccc(F)cc1	32.2	17.4	27.2	16.6	9.0	nt	nt	nt	nt
CCOC(=O)Nc1cc(=O)c([N+](=O)[O-])c(N)[nH]1	0.3	nt	nt	-4.0	nt	nt	nt	nt	nt
Cc1ccc(NC(=O)NNC(=O)CSC2CCc3ccccc32)c(C)c1 (stereo unspecified)	-1.8	nt	nt	-21.1	nt	nt	nt	nt	nt
CN(C)S(=O)(=O)n1cc(/C=C(\NC(=O)c2ccccc2Cl)C(=O)NCCCn2ccnc2)c2ccccc21	7.8	-32.1	10.8	54.7*	-28.7	16.7	30.9	6.7	2.8
CC(=O)c1c(C)[nH]c(C(=O)Nc2nc(-c3ccc(-c4ccccc4)cc3)cs2)c1C	28.8	25.9	13.6	92.8*	30.1	70.9*	96.7*	26.5*	37.5*

Source: PubChem BioAssay
